Laboratory results taken from ChEMBL document CHEMBL4354811, “Discovery of Novel Aryl Carboxamide Derivatives as Hypoxia-Inducible Factor 1α Signaling Inhibitors with Potent Activities of Anticancer Metastasis” (J Med Chem, 2019).
Active and inactive are the calls of the source. The calls are words filed in the database; no cut-off is given here.

What was measured:
HCCLM3 = experiment: Inhibition of HIF1alpha accumulation in hypoxia-induced human HCCLM3 cells at 10 uM incubated with compound under normoxia for 1 hr followed by hypoxia induction and measured after 24 hrs by Western blot analysis; assay type: functional, cell-based
How it was run: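 LM3 cells treated at 10 μM under hypoxia; HIF-1α protein by western blot, LW6 as reference.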

[1] = target: Hypoxia-inducible factor 1-alpha (Homo sapiens) (UniProt Q16665); experiment: Inhibition of HIF1alpha transcriptional activity in hypoxia-induced human HCCLM3 cells co-transfected with luciferase reporter plasmid containing five copies of HREs and pRL-SV40 plasmid encoding Renilla luciferase at 10 uM incubated with compound under normoxia for 1 hr followed by hypoxia induction and measured after 24 hrs by HRE-dependent dual luciferase reporter gene assay relative to control
How it was run: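 LM3 cells co-transfected with firefly luciferase reporter carrying five HRE copies plus pRL-SV40 Renilla plasmid; after transfection treated and kept under hypoxia; firefly luminescence normalized to Renilla. Single-point inhibition rate at 10 μM; IC50 for selected compounds.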

[2] = Cytotoxicity against human HCCLM3 cells assessed as reduction in cell viability incubated for 48 hrs by MTT assay; assay type: cell-based
Danio rerio = organism: Danio rerio; experiment: Antiangiogenic activity in […]/EGFP transgenic zebrafish embryo assessed as destruction of subintestinal vessel at 0.5 uM incubated for 24 hrs by confocal microscopic method; assay type: functional, organism-based
How it was run: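 Transgenic zebrafish with GFP-labeled vascular endothelium; embryos selected, […], exposed 24 h to 0.5 or 1 μM (DMSO vehicle, n = 10; apatinib 0.5 μM reference); SIVs imaged by confocal microscopy and counted per field; means ± SD, three independent experiments.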

Hypoxia-inducible factor 1-alpha (Homo sapiens), sequence (Q16665 whole entry, looked up): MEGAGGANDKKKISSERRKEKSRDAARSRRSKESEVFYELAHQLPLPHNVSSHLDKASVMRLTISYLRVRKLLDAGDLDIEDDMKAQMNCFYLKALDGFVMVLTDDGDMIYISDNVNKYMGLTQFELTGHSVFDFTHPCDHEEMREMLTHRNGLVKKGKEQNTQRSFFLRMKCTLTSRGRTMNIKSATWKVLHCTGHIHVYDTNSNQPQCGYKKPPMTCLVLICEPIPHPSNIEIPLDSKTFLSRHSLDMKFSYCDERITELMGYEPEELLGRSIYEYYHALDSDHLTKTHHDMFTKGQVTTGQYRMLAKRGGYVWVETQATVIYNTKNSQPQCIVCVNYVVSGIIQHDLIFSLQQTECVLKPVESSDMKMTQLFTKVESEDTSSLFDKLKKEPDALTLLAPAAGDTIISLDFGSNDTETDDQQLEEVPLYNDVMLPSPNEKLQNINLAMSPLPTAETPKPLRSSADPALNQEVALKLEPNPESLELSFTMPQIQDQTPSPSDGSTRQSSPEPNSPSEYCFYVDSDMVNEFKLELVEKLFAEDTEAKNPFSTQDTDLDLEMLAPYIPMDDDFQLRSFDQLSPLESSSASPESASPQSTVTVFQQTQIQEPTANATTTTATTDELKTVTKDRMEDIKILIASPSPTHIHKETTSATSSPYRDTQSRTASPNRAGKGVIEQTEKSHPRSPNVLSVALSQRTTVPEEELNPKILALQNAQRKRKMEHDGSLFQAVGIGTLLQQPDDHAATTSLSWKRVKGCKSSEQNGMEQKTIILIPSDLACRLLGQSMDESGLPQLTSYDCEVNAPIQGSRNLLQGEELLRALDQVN

SMILES	HIF-1α accumulation inhibition (qualitative) (HCCLM3)	inhibition [1] [%]	CC50 at 48 h [2] [µM]	Activity (Danio rerio)
COC(=O)c1ccc(O)c(NC(=O)COc2ccc(C34CC5CC(CC(C5)C3)C4)cc2)c1	Active	73.5	> 50	–
O=C(NCCc1ccccc1F)c1ccc(-c2ccoc2)cn1	Active	73.4	> 50	–
O=C(NCCc1ccccc1F)c1ccc(-c2ccsc2)cn1	–	88.2	> 50	–
O=C(NCCc1ccccc1F)c1ccc(-c2ccccc2)cn1	–	91.4	> 50	–
Cc1nc(C(=O)NCCc2ccccc2)cs1	Active	21.2	–	–
O=C(NCCc1ccccc1Cl)c1ccc(-c2ccccc2)cc1	–	77.2	> 50	–
N#Cc1ccccc1-c1ccc(C(=O)NCCc2ccccc2F)nc1	–	62.7	> 50	–
O=C(NCCc1ccncc1)c1nccc(-c2ccccc2)n1	–	61.5	> 50	–
O=C(NCCc1cccc(Cl)c1)c1ccc(-c2ccccc2)cn1	–	64.6	> 50	–
O=C(NCCc1ccncc1)c1nnc(-c2ccccc2)o1	–	67.3	> 50	–
O=C(NCCc1ccccc1)c1ccc(-c2ccccc2)cn1	–	82.2	> 50	–
O=C(NCCc1ccccc1F)c1ccc(-c2cccs2)cn1	–	80	> 50	–
Nc1ccc(CCNC(=O)c2ccc(-c3ccccc3)cn2)cc1	–	60.2	> 50	–
O=C(NCCc1ccccc1F)c1ccc(-c2cn[nH]c2)cn1	Active	29.5	–	–
O=C(NCCc1ccccc1Cl)c1ccc(-c2ccccc2)cn1	–	68.4	> 50	–
O=C(NCCc1ccncc1)c1ccc(-c2ccccc2)cn1	–	60.7	> 50	–
O=C(NCCc1ccccc1F)c1ccc(-c2ccccc2F)cn1	–	83.8	> 50	–
N#CC1(c2ccc(NC(=O)c3cccnc3NCc3ccncc3)cc2)CCCC1	–	–	–	Active
